Assay results taken from ChEMBL document CHEMBL1123325, “Isomer-dependent cytostatic activity of bis(1-aziridinyl)cyclophosphazenes” (1986).

Tests used:
Format in all cases: functional
L1210 [1] = test: Tested in vivo for 50% lethal dose in L1210 mouse leukemia cells
L1210 [2] = test: In vitro inhibition dose (cytostatic activity) in L1210 mouse leukemia cells
Mus musculus [3] = test: Compound was tested for percent median survival time of drug-treated mice over that of untreated control mice at dose of 900 mg/kg
Outline: (§1)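 10^5 L1210 leukemia cells from in vitro suspension culture were injected into male (BALB/c × DBA/2)F1 (CDF1) mice as intraperitoneal leukemia. Dosing began 24 h later, with 5 mice per dose and 10 untreated controls. Survival times were recorded. The value is the median survival time of treated mice as a percent of untreated controls (T/C%), with 60-day long-term survivors noted.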

Mus musculus [4] = test: Compound was tested for percent median survival time of drug-treated mice over that of untreated control mice at dose of 600 mg/kg; outline: as §1
L5178Y = test: In vitro lowest active dose (LAD) in L5178Y mouse lymphoma cells
Mus musculus [5] = test: Compound was tested for percent median survival time of drug-treated mice over that of untreated control mice at dose of 90 mg/kg; outline: as §1
Mus musculus [6] = test: Compound was tested for percent median survival time of drug-treated mice over that of untreated control mice at dose of 110 mg/kg; outline: as §1
Mus musculus [7] = test: Compound was tested for percent median survival time of drug-treated mice over that of untreated control mice at dose of 300 mg/kg; outline: as §1
Mus musculus [8] = test: Compound was tested for percent median survival time of drug-treated mice over that of untreated control mice at dose of 350 mg/kg; outline: as §1
Mus musculus [9] = test: Compound was tested for percent median survival time of drug-treated mice over that of untreated control mice at dose of 175 mg/kg; outline: as §1
Mus musculus [10] = test: Tested for percent median survival time of drug-treated mice over that of untreated control mice at dose of 200 mg/kg; outline: as §1
Mus musculus [11] = test: Compound was tested for percent median survival time of drug-treated mice over that of untreated control mice at dose of 30 mg/kg; outline: as §1
Mus musculus [12] = test: Tested for percent median survival time of drug-treated mice over that of untreated control mice at dose of 40 mg/kg; outline: as §1
Mus musculus [13] = test: Compound was tested for percent median survival time of drug-treated mice over that of untreated control mice at dose of 50 mg/kg; outline: as §1
Mus musculus [14] = test: Compound was tested for percent median survival time of drug-treated mice over that of untreated control mice at dose of 20 mg/kg; outline: as §1
Mus musculus [15] = test: Compound was tested for percent median survival time of drug-treated mice over that of untreated control mice at dose of 120 mg/kg; outline: as §1
Mus musculus [16] = test: Compound was tested for percent median survival time of drug-treated mice over that of untreated control mice at dose of 150 mg/kg; outline: as §1
Mus musculus [17] = test: Compound was tested for percent median survival time of drug-treated mice over that of untreated control mice at dose of 160 mg/kg; outline: as §1
Mus musculus [18] = test: Compound was tested for percent median survival time of drug-treated mice over that of untreated control mice at dose of 80 mg/kg; outline: as §1
Mus musculus [19] = test: Compound was tested for percent median survival time of drug-treated mice over that of untreated control mice at dose of 100 mg/kg; outline: as §1
Mus musculus [20] = test: Compound was tested for percent median survival time of drug-treated mice over that of untreated control mice at dose of 60 mg/kg; outline: as §1

| Structure (SMILES) | LD50 (L1210 [1]) [mg/kg] | ID50 (L1210 [2]) [M l-1] | LAD (L5178Y) [M l-1] | further results |
| --- | --- | --- | --- | --- |
| CNP1(NC)=NP(NC)(NC)=NP(NC)(N2CC2)=N1 (stereo not drawn) | 800 | >0.00025 | 0.0002 | T/C (Mus musculus [3]): 225%; T/C (Mus musculus [4]): 175% |
| C1CCN(P2(N3CCCC3)=NP(N3CCCC3)(N3CCCC3)=NP(N3CC3)(N3CC3)=N2)C1 |  | 1.86e-05 | 4e-06 |  |
| C1CN(P2(N3CCOCC3)=NP(N3CCOCC3)(N3CCOCC3)=NP(N3CCOCC3)(N3CC3)=N2)CCO1 (stereo not drawn) |  | >0.00025 | >0.0003 |  |
| C1CCN([P@@]2(N3CC3)=NP(N3CC3)(N3CC3)=N[P@@](N3CCCCC3)(N3CC3)=N2)CC1 | 140 | 2.1e-06 |  | T/C (Mus musculus [5]): 167%; T/C (Mus musculus [6]): 189% |
| C1CCN(P2(N3CCCC3)=N[P@@](N3CCCC3)(N3CC3)=N[P@](N3CCCC3)(N3CC3)=N2)C1 |  | 4.8e-06 | 1e-06 |  |
| CNP1(NC)=NP(NC)(NC)=NP(N2CC2)(N2CC2)=NP(NC)(NC)=N1 |  | 6.5e-06 | 1.8e-05 |  |
| C1CN(P2(N3CCOCC3)=NP(N3CC3)(N3CC3)=NP(N3CC3)(N3CC3)=N2)CCO1 | 400 | 5.8e-06 |  | T/C (Mus musculus [7]): 175%; T/C (Mus musculus [8]): 200% |
| O=S1(N2CC2)=NP(N2CC2)(N2CC2)=NP(N2CC2)(N2CC2)=N1 (stereo not drawn) | 250 | 1.06e-05 |  | T/C (Mus musculus [9]): 188%; T/C (Mus musculus [10]): 163% |
| C1CN(P2(N3CCOCC3)=N[P@](N3CCOCC3)(N3CC3)=N[P@@](N3CCOCC3)(N3CC3)=N2)CCO1 | 800 | 2.47e-05 | 3e-05 | T/C (Mus musculus [3]): 163%; T/C (Mus musculus [4]): 163% |
| CN(C)P1(N(C)C)=NP(N(C)C)(N(C)C)=NP(N2CC2)(N2CC2)=N1 |  | 1.95e-05 | 2e-05 |  |
| CNP1(NC)=N[P@@](NC)(N2CC2)=N[P@](NC)(N2CC2)=N1 | 50 | 3.3e-06 | 1e-06 | T/C (Mus musculus [11]): 200%; T/C (Mus musculus [12]): 222%; T/C (Mus musculus [13]): 289% |
| C1CN1P1(N2CC2)=NP(N2CC2)(N2CC2)=NP(N2CC2)(N2CC2)=N1 | 50 | 2e-06 |  | T/C (Mus musculus [14]): 200%; T/C (Mus musculus [12]): 163% |
| CN(C)P1(N(C)C)=NP(N(C)C)(N(C)C)=N[P@@](N(C)C)(N2CC2)=N[P@](N(C)C)(N2CC2)=N1 |  | 6.6e-06 | 2e-06 |  |
| CCOC(=O)CNP1(NCC(=O)OCC)=NP(N2CC2)(N2CC2)=NP(N2CC2)(N2CC2)=N1 | 170 | 7.2e-06 |  | T/C (Mus musculus [15]): 125%; T/C (Mus musculus [16]): <100% |
| C1CCN(P2(N3CCCC3)=NP(N3CC3)(N3CC3)=NP(N3CC3)(N3CC3)=N2)C1 | 220 | 2.7e-06 |  | T/C (Mus musculus [17]): 178%; T/C (Mus musculus [10]): 211% |
| C1CN(P2(N3CCOCC3)=N[P@](N3CCOCC3)(N3CC3)=N[P@](N3CCOCC3)(N3CC3)=N2)CCO1 |  | 3.35e-05 | 6e-05 |  |
| C1CN(P2(N3CCOCC3)=NP(N3CCOCC3)(N3CCOCC3)=NP(N3CC3)(N3CC3)=N2)CCO1 |  | 0.00013 | 0.00012 |  |
| CNP1(NC)=NP(NC)(NC)=N[P@@](NC)(N2CC2)=N[P@](NC)(N2CC2)=N1 | 100 | 1.8e-06 | 2e-06 | T/C (Mus musculus [18]): 263%; T/C (Mus musculus [12]): 238%; T/C (Mus musculus [19]): 213%; T/C (Mus musculus [20]): 275% |
